Data taken from ChEMBL document CHEMBL1152560, “Substituted 2-arylbenzothiazoles as kinase inhibitors: hit-to-lead optimization” (Bioorg Med Chem, 2009).
pEC50: −log10 of the molar value.

Key:
[1] = molecular target: Mitogen-activated protein kinase 11 (Homo sapiens) (UniProt Q15759); experiment: Residual activity of p38beta at 1 uM by microplate scintillation counting
[2] = molecular target: T1, Ephrin type-B receptor 1 (Homo sapiens) (UniProt P54762); experiment: Residual activity of EPHB1 at 10 uM by microplate scintillation counting
T1 sequence (whole entry): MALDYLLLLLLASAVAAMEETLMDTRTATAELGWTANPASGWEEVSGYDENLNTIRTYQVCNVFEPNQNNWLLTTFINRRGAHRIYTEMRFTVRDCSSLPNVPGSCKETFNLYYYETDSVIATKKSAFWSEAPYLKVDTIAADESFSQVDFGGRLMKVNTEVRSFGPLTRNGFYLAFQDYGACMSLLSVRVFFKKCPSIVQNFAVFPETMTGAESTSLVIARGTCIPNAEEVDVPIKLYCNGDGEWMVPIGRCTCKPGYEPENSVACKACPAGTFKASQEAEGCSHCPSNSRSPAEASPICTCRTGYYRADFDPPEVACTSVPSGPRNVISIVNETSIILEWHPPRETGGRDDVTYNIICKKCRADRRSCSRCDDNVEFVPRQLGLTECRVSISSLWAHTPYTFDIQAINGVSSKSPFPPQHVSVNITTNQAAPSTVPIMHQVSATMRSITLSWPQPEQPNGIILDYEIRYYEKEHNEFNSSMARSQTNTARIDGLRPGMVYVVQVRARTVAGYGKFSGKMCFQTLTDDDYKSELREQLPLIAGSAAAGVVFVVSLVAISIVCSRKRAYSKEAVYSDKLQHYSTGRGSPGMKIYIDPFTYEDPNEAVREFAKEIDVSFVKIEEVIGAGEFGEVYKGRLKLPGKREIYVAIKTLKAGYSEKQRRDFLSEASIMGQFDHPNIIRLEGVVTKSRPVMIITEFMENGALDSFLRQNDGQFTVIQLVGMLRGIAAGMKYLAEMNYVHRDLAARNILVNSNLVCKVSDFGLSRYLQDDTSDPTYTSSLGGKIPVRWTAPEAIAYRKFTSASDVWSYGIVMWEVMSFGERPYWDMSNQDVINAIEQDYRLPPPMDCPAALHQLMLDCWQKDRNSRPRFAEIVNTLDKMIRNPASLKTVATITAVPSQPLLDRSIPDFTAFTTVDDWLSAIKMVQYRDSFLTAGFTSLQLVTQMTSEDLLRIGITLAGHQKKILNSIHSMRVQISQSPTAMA

[3] = molecular target: SRSF protein kinase 3 (Homo sapiens) (UniProt Q9UPE1); experiment: Residual activity of STK23 at 1 uM by microplate scintillation counting
[4] = molecular target: Casein kinase I isoform gamma-3 (Homo sapiens) (UniProt Q9Y6M4); experiment: Residual activity of CK1gamma3 at 1 uM by microplate scintillation counting
[5] = molecular target: Casein kinase I isoform epsilon (Homo sapiens) (UniProt P49674); experiment: Residual activity of CK1epsilon at 0.1 uM by microplate scintillation counting
[6] = molecular target: Serine/threonine-protein kinase WNK3 (Homo sapiens) (UniProt Q9BYP7); experiment: Residual activity of WNK3 at 1 uM by microplate scintillation counting
[7] = molecular target: T2, Activin receptor type-1B (Homo sapiens) (UniProt P36896); experiment: Residual activity of ACVR1B at 1 uM by microplate scintillation counting
T2 sequence (whole entry): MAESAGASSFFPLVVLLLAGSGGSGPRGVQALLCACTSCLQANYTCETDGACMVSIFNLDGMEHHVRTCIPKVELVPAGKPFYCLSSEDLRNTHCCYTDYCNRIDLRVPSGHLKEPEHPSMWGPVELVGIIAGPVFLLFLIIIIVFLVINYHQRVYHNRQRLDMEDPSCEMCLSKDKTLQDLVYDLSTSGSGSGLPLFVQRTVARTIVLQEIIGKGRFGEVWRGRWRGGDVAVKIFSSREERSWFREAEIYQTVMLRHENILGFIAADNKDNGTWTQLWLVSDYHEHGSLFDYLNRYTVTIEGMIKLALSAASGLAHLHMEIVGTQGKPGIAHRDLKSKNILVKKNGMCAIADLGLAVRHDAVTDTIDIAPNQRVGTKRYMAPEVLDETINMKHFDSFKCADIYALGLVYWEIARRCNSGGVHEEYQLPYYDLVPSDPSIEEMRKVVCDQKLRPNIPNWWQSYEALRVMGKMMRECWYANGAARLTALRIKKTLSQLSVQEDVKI

[8] = molecular target: SRSF protein kinase 1 (Homo sapiens) (UniProt Q96SB4); experiment: Residual activity of SRPK1 at 0.1 uM by microplate scintillation counting
[9] = molecular target: Angiopoietin-1 receptor (Homo sapiens, UniProt Q02763); experiment: Inhibition of TIE2 in human HCT116 cells by cellular phosphorylation assay; assay type: cell-based, HCT-116
In short: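 TIE2 autophosphorylation in cells expressing the receptor. Compound was applied, cells were stimulated, then lysed with phosphoprotein levels preserved. Phosphorylation was quantified by sandwich ELISA with a receptor-specific capture antibody and anti-phosphotyrosine antibody, relative to the stimulated high control.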

[10] = Residual activity of PKA at 10 uM by microplate scintillation counting
[11] = molecular target: T3, Serine/threonine-protein kinase DCLK2 (Homo sapiens) (UniProt Q8N568); experiment: Residual activity of DCAMKL2 at 10 uM by microplate scintillation counting
T3 sequence (whole entry): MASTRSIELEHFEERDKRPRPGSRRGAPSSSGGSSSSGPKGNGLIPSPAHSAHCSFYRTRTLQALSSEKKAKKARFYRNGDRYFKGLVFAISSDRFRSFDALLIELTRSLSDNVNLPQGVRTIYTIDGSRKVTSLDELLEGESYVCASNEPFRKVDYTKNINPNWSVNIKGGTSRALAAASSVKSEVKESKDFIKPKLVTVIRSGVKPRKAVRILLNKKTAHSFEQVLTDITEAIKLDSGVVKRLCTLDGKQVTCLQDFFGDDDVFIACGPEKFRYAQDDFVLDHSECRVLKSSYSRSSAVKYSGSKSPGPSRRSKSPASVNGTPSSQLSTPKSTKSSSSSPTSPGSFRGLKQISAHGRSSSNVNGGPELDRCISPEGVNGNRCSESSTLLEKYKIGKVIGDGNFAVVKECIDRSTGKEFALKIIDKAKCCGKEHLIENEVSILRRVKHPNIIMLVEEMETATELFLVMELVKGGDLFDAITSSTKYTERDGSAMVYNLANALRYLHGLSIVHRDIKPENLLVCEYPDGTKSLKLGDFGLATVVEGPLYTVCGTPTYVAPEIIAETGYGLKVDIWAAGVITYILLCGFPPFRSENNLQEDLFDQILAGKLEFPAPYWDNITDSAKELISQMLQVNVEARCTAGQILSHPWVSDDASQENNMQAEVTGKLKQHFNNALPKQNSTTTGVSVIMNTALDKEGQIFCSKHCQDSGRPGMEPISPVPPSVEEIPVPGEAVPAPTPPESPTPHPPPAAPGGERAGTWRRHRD

[12] = molecular target: Cyclin-dependent kinase 4/cyclin D1 (Homo sapiens) (UniProt P11802+P24385); experiment: Residual activity of CDK4/Cyclin D1 at 10 uM by microplate scintillation counting; assay type: protein-complex assay

Casein kinase I isoform epsilon (Homo sapiens), sequence (P49674 whole entry, looked up, canonical isoform): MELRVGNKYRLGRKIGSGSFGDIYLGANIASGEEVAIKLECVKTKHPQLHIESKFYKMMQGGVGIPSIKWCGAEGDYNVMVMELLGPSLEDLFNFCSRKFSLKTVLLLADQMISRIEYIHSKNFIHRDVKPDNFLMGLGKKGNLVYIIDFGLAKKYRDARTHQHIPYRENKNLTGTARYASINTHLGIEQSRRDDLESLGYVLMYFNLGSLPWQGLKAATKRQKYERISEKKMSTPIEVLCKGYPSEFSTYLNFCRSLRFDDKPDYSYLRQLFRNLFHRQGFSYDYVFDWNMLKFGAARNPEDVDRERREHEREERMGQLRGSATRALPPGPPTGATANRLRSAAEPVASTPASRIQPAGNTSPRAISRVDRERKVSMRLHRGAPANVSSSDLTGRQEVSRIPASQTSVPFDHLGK
Casein kinase I isoform gamma-3 (Homo sapiens), sequence (Q9Y6M4 whole entry, looked up, canonical isoform): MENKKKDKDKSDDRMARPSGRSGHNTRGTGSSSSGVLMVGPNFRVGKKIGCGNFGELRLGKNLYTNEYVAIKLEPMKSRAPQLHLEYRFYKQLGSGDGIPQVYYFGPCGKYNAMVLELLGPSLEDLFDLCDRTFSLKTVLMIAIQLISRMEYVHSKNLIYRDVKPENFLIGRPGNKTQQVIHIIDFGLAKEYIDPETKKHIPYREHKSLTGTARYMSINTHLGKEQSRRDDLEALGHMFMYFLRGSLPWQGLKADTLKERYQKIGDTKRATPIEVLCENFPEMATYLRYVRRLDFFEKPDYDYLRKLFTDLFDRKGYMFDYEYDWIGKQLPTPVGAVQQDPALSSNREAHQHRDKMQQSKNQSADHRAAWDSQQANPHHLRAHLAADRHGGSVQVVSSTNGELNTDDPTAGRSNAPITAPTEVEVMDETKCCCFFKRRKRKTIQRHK
Angiopoietin-1 receptor, sequence (Q02763 whole entry): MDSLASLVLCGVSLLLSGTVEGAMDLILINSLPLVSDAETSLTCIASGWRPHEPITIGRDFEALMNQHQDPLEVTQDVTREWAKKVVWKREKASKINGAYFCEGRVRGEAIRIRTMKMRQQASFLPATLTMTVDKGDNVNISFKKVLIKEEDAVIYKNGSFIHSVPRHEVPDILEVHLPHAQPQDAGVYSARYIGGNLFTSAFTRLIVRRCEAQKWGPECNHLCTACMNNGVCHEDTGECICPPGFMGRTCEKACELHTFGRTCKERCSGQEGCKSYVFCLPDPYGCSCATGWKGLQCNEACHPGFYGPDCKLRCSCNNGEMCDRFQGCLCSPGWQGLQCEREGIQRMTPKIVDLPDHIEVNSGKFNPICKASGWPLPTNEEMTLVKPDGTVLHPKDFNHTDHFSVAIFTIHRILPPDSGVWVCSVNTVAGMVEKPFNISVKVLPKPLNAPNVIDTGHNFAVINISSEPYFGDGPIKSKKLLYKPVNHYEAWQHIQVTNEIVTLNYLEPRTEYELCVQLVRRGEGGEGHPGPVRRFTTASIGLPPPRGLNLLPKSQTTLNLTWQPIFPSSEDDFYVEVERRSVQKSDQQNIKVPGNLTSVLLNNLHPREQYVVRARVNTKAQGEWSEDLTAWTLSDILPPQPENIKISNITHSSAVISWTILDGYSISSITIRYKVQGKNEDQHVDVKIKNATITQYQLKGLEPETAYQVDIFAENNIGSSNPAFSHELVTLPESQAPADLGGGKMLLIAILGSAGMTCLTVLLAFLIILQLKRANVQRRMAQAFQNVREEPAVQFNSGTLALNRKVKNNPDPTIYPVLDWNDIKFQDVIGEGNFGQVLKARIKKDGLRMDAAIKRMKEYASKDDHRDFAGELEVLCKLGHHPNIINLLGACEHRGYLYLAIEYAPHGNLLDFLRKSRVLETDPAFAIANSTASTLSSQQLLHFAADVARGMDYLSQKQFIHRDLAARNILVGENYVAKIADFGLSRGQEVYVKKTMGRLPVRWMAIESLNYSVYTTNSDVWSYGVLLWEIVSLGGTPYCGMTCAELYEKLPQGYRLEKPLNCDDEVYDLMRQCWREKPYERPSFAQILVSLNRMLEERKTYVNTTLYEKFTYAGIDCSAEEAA
SRSF protein kinase 3 (Homo sapiens), sequence (Q9UPE1 whole entry, canonical isoform): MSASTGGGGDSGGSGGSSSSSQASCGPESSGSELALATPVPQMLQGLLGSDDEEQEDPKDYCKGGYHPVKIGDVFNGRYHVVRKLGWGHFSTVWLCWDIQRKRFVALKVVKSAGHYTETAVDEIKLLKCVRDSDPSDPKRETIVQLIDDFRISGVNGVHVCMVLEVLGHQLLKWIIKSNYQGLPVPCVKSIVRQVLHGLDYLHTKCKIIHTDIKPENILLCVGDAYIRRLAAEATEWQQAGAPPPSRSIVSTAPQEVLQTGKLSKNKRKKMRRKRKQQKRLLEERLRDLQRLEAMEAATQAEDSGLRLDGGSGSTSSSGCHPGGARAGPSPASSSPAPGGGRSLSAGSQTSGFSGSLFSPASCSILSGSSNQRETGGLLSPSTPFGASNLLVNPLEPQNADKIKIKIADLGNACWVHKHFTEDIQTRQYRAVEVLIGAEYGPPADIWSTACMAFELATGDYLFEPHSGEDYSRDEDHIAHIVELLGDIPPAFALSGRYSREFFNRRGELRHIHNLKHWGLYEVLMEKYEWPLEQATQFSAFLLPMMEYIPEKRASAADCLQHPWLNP
Serine/threonine-protein kinase WNK3 (Homo sapiens), sequence (Q9BYP7 whole entry): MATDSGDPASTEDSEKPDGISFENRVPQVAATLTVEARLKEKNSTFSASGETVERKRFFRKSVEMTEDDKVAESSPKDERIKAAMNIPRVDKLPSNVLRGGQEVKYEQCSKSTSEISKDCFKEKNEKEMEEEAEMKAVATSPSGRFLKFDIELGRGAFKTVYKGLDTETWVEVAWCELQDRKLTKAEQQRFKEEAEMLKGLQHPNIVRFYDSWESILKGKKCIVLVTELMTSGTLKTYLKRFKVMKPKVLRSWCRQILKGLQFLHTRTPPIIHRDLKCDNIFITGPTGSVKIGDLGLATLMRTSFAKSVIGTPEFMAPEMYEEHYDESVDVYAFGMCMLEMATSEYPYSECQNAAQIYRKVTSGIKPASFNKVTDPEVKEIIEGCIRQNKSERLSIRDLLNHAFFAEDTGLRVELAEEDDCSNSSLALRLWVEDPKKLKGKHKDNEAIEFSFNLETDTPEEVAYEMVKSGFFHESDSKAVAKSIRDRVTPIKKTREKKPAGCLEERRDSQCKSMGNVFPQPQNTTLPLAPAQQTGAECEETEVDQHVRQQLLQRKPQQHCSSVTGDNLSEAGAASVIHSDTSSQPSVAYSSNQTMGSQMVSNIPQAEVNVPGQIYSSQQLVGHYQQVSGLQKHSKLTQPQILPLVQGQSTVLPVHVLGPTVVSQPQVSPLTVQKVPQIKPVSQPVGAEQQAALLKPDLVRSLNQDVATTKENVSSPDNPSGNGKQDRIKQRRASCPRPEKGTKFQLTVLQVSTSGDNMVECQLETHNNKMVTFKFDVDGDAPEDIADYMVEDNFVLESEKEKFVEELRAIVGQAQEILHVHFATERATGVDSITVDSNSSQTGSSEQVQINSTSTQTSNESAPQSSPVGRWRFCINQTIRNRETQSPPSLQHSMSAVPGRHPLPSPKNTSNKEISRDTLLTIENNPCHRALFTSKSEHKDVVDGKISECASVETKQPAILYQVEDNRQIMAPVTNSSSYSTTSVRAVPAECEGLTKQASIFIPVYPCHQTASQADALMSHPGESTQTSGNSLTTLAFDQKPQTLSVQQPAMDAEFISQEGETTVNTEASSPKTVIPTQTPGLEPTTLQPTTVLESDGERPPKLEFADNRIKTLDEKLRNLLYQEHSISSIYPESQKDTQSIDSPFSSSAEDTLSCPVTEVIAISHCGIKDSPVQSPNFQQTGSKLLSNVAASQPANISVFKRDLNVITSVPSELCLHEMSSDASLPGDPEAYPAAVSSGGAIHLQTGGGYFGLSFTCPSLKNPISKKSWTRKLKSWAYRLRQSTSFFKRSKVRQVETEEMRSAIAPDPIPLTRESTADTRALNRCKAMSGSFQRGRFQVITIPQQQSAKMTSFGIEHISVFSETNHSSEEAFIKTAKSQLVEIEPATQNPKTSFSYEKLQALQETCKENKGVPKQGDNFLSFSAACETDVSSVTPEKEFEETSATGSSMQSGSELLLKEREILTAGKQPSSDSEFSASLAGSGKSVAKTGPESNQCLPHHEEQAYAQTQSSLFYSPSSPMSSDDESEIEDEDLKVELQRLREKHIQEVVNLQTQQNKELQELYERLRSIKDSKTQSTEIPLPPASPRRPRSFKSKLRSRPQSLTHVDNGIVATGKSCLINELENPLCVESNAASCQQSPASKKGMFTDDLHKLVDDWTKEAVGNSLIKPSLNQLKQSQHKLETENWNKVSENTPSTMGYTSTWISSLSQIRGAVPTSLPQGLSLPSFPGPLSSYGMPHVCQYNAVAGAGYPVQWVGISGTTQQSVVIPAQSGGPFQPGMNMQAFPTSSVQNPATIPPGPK
SRSF protein kinase 1 (Homo sapiens), sequence (Q96SB4 whole entry): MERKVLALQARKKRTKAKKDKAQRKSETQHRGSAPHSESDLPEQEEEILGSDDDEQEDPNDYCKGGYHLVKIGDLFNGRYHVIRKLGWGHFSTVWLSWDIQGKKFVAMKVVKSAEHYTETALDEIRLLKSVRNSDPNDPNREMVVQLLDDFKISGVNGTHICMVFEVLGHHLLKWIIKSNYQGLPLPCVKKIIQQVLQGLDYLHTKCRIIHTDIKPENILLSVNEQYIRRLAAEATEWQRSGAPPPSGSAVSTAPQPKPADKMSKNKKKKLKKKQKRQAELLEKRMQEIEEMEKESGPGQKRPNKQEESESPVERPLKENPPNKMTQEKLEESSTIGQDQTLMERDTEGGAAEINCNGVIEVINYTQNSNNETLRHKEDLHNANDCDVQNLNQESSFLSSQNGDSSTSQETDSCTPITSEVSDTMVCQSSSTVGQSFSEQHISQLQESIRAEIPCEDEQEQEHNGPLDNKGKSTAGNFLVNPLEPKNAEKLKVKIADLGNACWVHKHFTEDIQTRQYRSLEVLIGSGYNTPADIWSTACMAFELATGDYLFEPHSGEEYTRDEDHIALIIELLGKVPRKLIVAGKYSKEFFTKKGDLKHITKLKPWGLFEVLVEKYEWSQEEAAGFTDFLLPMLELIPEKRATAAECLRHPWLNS

Row | residual activity [1] [%] | residual activity [2] [%] | residual activity [3] [%] | residual activity [4] [%] | residual activity [5] [%] | residual activity [6] [%] | residual activity [7] [%] | residual activity [8] [%] | pEC50 [9] | residual activity [10] [%] | residual activity [11] [%] | residual activity [12] [%] | SMILES
1 | 125 | 223 | 83 | 88 | 89 | 76 | 96 | 103 | 6.85 | 78 | 97 | 101 | COc1cc2c(Oc3ccc(-c4nc5ccccc5s4)cc3)ncnc2cc1OCCCN1CCCC1
2 | 126 | 429 | 95 | 83 | 80 | 64 | 85 | 96 | 6.27 | 53 | 93 | 97 | COc1cc2c(Oc3ccc(-c4nc5ccccc5s4)cc3)ncnc2cc1OCCCN1CCN(C)CC1
3 | 129 | 124 | 87 | 92 | 79 | 69 | 89 | 91 | 6.52 | 57 | 115 | 99 | COc1cc2c(Oc3ccc(-c4nc5ccccc5s4)cc3F)ncnc2cc1OCCCN1CCN(C)CC1
